The source of these data is ChEMBL document CHEMBL3758120, “Synthesis and Mechanism Studies of 1,3-Benzoazolyl Substituted Pyrrolo[2,3-b]pyrazine Derivatives as Nonintercalative Topoisomerase II Catalytic Inhibitors” (J Med Chem, 2016).

The target of assay [1] is T1, DNA topoisomerase 2-alpha (Homo sapiens, UniProt P11388). The assay is described as follows: Inhibition of purified human topoisomerase 2-mediated relaxation of supercoiled pBR322 DNA at 50 uM incubated for 30 mins in presence of 1 mM ATP by agarose gel electrophoresis. The procedure, abridged:
(§1)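 Reactions contained 0.2 μg supercoiled pBR322 in 50 mM Tris-HCl pH 8.0, 150 mM NaCl, 10 mM MgCl2, 0.5 mM DTT, 30 μg/ml BSA, normally 2 mM ATP (1, 2 or 4 mM in ATP-competition runs). Started with 1 U human Topo II, 30 min at 37 °C, stopped with sarcosyl buffer, run on 1% agarose 1.5 h at 75 V, gel-stained and imaged under UV.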

The subject of assay [2] is Escherichia coli. The experiment in a line: Binding affinity to Escherichia coli pBR322 DNA assessed as intercalation of pBR322 DNA at 0.1 to 100 uM by fluorescence based ethidium bromide displacement assay. A digest of the protocol:
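Increasing concentrations added to 20 nM pBR322 plasmid with 2.5 μM ethidium bromide in 10 mM HEPES pH 7.9, 100 mM KCl, 5 mM MgCl2, 0.1 mM EDTA. Fluorescence emission spectra recorded (excitation 510 nm, emission max 595 nm) at each concentration; mAMSA used as intercalating reference.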

For assay [3], the target named is T1, DNA topoisomerase 2-alpha. Conditions: HL-60, 5 uM.
In assay [4] the target is T1, DNA topoisomerase 2-alpha. The following applies: HL-60, 5 uM. This is another data set of the same source.
Assay [5] relates to Calf thymus DNA. The assay is described as follows: Binding affinity to calf thymus DNA by UV-visible spectrophotometric analysis. The class given is nucleic-acid assay. The following applies: Bos taurus. A digest of the protocol:
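Compound fixed at 5 μM in DPBS pH 7.4 with 1% DMSO, titrated with CT-DNA (0–25 μM; concentration from A260, ε 13 200 M(bp)⁻¹cm⁻¹; A260/280 1.8–1.9). After 20 min equilibration at room temperature, absorption spectra recorded over 300–500 nm.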

Assay [6] concerns HL-60. The assay is described as follows: Induction of apoptosis in human HL60 cells assessed as viable cells at 0.5 uM after 24 hrs by annexin V-FITC/propidium iodide staining-based flow cytometric analysis (reference value: 97.75%). Format: functional. The following applies: HL-60, 24 h, read-out: Activity. The procedure, abridged: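 HL-60 cells at 5.0 × 10^5 cells/ml treated for 12 h (0.5–2 μM) or 24 h (0.25–1 μM), washed twice in cold PBS, resuspended in binding buffer, stained with annexin V-FITC and propidium iodide for 15 min in the dark, analysed by flow cytometry within 1 h; quadrants define live, early and late apoptotic cells. Three repeats.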

Assay [7] concerns the target T1, DNA topoisomerase 2-alpha. The experiment in a line: Inhibition of purified human topoisomerase 2-mediated relaxation of supercoiled pBR322 DNA at 50 uM incubated for 30 mins in presence of 4 mM ATP by agarose gel electrophoresis. A digest of the protocol:
as §1

Activity calls are given as the source filed them. No cut-off for these calls is given here.

T1 sequence (P11388 whole entry): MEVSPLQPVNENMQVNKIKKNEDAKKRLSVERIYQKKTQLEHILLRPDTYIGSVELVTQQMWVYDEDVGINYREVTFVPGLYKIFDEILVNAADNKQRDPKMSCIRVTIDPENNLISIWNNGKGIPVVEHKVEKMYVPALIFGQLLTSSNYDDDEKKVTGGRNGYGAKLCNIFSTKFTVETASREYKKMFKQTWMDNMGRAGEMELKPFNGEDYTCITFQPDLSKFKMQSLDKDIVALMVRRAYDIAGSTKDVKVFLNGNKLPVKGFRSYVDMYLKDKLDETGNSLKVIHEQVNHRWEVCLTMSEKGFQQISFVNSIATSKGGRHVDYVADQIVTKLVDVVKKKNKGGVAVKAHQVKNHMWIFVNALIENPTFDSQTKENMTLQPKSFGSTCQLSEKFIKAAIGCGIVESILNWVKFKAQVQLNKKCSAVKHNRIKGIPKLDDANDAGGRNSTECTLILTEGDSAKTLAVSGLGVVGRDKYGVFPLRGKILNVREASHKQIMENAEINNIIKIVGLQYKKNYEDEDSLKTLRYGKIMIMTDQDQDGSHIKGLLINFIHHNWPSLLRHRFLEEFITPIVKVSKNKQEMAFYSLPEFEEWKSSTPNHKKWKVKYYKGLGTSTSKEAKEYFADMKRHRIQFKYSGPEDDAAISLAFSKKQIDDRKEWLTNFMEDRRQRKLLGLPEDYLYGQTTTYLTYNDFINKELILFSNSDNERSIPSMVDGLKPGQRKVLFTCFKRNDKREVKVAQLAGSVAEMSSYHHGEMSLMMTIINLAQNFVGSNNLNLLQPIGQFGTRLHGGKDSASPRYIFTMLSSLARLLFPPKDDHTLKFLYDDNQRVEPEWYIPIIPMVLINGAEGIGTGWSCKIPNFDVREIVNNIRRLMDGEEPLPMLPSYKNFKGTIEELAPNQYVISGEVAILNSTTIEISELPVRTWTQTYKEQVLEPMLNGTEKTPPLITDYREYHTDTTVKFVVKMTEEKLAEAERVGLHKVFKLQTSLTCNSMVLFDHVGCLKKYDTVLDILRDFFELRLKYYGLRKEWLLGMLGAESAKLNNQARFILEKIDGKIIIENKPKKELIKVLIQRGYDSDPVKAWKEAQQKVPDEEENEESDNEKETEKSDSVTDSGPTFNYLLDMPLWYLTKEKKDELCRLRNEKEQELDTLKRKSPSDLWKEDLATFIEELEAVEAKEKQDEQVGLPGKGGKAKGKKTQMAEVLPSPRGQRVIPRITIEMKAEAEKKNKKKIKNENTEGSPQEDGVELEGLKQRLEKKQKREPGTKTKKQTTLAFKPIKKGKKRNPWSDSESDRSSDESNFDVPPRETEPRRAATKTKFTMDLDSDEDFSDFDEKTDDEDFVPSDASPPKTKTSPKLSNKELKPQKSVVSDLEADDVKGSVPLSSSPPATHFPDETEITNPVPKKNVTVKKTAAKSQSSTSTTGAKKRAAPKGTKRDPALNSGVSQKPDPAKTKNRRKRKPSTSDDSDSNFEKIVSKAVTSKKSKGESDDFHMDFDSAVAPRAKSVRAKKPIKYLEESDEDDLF

Broadly, the IC50 is the point on the concentration scale where inhibition reaches its midpoint. `CN(C)CCCCn1c(N)c(-c2nc3ccccc3[nH]2)c2nc(C#N)c(C#N)nc21`: the values for the IC50 in assay [1] and in assay [7] were 0.9 µM and 16.5 µM, respectively. For the same molecule, the inhibition result in assay [2] and in assay [3] was “inactive” in each case. In addition, the inhibition result in assay [4] is “Active”. The molecule also displayed a Kb in assay [5] of 2.8 ×10⁵ /M. The viability at 0.5 µM in assay [6] is 13.9%.

Turning to `CCN(CC)CCCCn1c(N)c(-c2nc3ccccc3[nH]2)c2nc(C#N)c(C#N)nc21`, the viability at 0.5 µM in assay [6] came to 78.7%.
